From ChEMBL document CHEMBL1148768, “Nitrated indenoisoquinolines as topoisomerase I inhibitors: a systematic study and optimization” (2007)

Key:
Type in all cases: functional
MDA-MB-435 = assay: Cytotoxicity against human MDA-MB-435 cells
UACC-62 = assay: Cytotoxicity against human UACC62 cells
Outline: (§1)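 Read-out is growth inhibition of human cancer cell lines. GI50 is taken as the compound concentration giving 50% growth inhibition.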

SN12C = assay: Cytotoxicity against human SN12C cells; outline: as §1
SF-539 = assay: Cytotoxicity against human SF539 cells; outline: as §1
DU-145 = assay: Cytotoxicity against human DU145 cells; outline: as §1
OVCAR-3 = assay: Cytotoxicity against human OVCAR-3 cells
HOP-62 = assay: Cytotoxicity against human HOP62 cells; outline: as §1
HCT-116 = assay: Cytotoxicity against human HCT116 cells; outline: as §1

| SMILES | GI50 (MDA-MB-435) [µM] | GI50 (UACC-62) [µM] | GI50 (SN12C) [µM] | GI50 (SF-539) [µM] | GI50 (DU-145) [µM] | GI50 (OVCAR-3) [µM] | GI50 (HOP-62) [µM] | GI50 (HCT-116) [µM] |
| --- | --- | --- | --- | --- | --- | --- | --- | --- |
| COc1ccc2c(c1)C(=O)c1c-2n(CCCNCCO)c(=O)c2cc([N+](=O)[O-])ccc12 | < 0.01 | < 0.01 | 0.012 | < 0.01 | < 0.01 | < 0.01 | < 0.01 | – |
| COc1ccc2c(c1)C(=O)c1c-2n(CCCN2CCOCC2)c(=O)c2cc([N+](=O)[O-])ccc12 | < 0.01 | < 0.01 | < 0.01 | – | – | < 0.01 | < 0.01 | < 0.01 |
| COc1ccc2c(c1)C(=O)c1c-2n(CCCN2CCOCC2)c(=O)c2ccccc12 | 4.68 | 1.58 | 4.07 | 1.95 | 2.29 | 2.69 | 1.41 | 1.26 |
| O=C1c2ccccc2-c2c1c1ccc([N+](=O)[O-])cc1c(=O)n2CCCN1CCOCC1 | 1.23 | 0.38 | 0.309 | 0.095 | 0.085 | – | 0.021 | 0.038 |
| COc1ccc2c(c1)C(=O)c1c-2n(CCCI)c(=O)c2cc([N+](=O)[O-])ccc12 | 1.48 | 0.148 | 0.309 | 0.058 | 0.034 | 3.02 | – | 0.046 |
| COc1ccc2c(c1)C(=O)c1c-2n(CCCn2ccnc2)c(=O)c2cc([N+](=O)[O-])ccc12 | < 0.01 | < 0.01 | < 0.01 | < 0.01 | < 0.01 | 0.02 | < 0.01 | < 0.01 |
| O=C1c2ccccc2-c2c1c1ccccc1c(=O)n2CCCn1ccnc1 | – | 0.79 | 1.66 | – | 1.41 | 1.66 | 2.69 | 1.41 |
| COc1ccc2c(c1)C(=O)c1c-2n(CCCN(C)C)c(=O)c2cc([N+](=O)[O-])ccc12 | < 0.01 | < 0.01 | < 0.01 | < 0.01 | < 0.01 | 0.028 | < 0.01 | < 0.01 |
| NCCCn1c2c(c3ccc([N+](=O)[O-])cc3c1=O)C(=O)c1ccccc1-2 | – | – | – | 0.302 | – | – | – | – |
| COc1ccc2c(c1)C(=O)c1c-2n(CCCN=[N+]=[N-])c(=O)c2ccccc12 | 64.6 | 75.9 | > 100 | 44.7 | 61.7 | 52.5 | 33.9 | 26.9 |
| [N-]=[N+]=NCCCn1c2c(c3ccccc3c1=O)C(=O)c1ccccc1-2 | – | – | – | – | 29.5 | – | – | – |
| COc1ccc2c(c1)C(=O)c1c-2n(CCCNCCO)c(=O)c2ccccc12 | 0.389 | 0.55 | 0.158 | 0.112 | 0.055 | 0.417 | 0.026 | 0.044 |
| O=C1c2ccccc2-c2c1c1ccccc1c(=O)n2CCCNCCO | 0.49 | 0.178 | 0.269 | 0.55 | 0.174 | 0.55 | 0.195 | – |
| O=C1c2ccccc2-c2c1c1ccccc1c(=O)n2CCCN1CCOCC1 | > 100 | 5.37 | 21.4 | 3.47 | 7.24 | 16.6 | 3.72 | – |
| COc1ccc2c(c1)C(=O)c1c-2n(CCCN(C)C)c(=O)c2ccccc12 | 0.617 | 1 | 0.245 | 0.24 | 0.257 | 0.427 | 0.078 | 0.102 |
| COc1ccc2c(c1)C(=O)c1c-2n(CCCN)c(=O)c2cc([N+](=O)[O-])ccc12 | – | – | – | – | – | – | – | < 0.01 |
| COc1ccc2c(c1)C(=O)c1c-2n(CCCn2ccnc2)c(=O)c2ccccc12 | 0.646 | 0.071 | 0.676 | 0.178 | 0.204 | 1.66 | 0.056 | 0.11 |
| COc1cc2c3c(n(C)c(=O)c2cc1OC)-c1cc2c(cc1C3=O)OCO2 | 96 | 4.2 | 68 | – | 37 | – | 1.3 | 35 |
| O=C1c2ccccc2-c2c1c1ccc([N+](=O)[O-])cc1c(=O)n2CCCNCCO | 1.07 | 0.2 | 0.229 | > 100 | > 100 | 1.35 | 0.031 | 0.027 |
| [N-]=[N+]=NCCCn1c2c(c3ccc([N+](=O)[O-])cc3c1=O)C(=O)c1ccccc1-2 | – | – | – | 79.4 | – | – | – | – |
| NCCCn1c2c(c3ccccc3c1=O)C(=O)c1ccccc1-2 | 0.78 | 0.26 | 0.16 | 0.25 | 0.22 | 1.38 | – | 0.18 |
| O=C1c2ccccc2-c2c1c1ccc([N+](=O)[O-])cc1c(=O)n2CCCBr | – | – | – | > 100 | – | – | – | 3.47 |
| COc1ccc2c(c1)C(=O)c1c-2n(CCCN)c(=O)c2ccccc12 | 0.059 | – | < 0.01 | 0.038 | 0.014 | 0.028 | < 0.01 | < 0.01 |
